From ChEMBL document CHEMBL2062460, “Disubstituted thiourea derivatives and their activity on CNS: synthesis and biological evaluation” (Eur J Med Chem, 2012)
Active and inactive are the calls of the source. The calls are words filed in the database; no cut-off is given here.

Legend:
HepG2 = assay: Cytotoxicity against human HepG2 cells after 96 hrs by MTT assay; assay type: functional; settings: HepG2, 96 h
How it was run: (§1)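 Solid tumour lines were seeded at 1 × 10^5 cells/ml in line-specific media with 10% FCS and antibiotics. Serial dilutions from a 100 mM DMSO stock were added. After 96 h at 37 °C in 5% CO2, viability was read by MTT. The 50% growth-inhibiting concentration (µM) was obtained by linear regression versus untreated controls. Values are means of three independent determinations.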

Mus musculus [1] = assay: Toxicity in Albino Swiss mouse assessed as effect on amphetamine-induced hyperactivity administered at doses equivalent to 0.1 ED50, ip; assay type: organism-based; settings: in vivo
How it was run: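 Compound i.p. in 0.5% methylcellulose 60 min before test; amphetamine 5 mg/kg s.c. 30 min before test; single mice in photoresistor actometers, light-beam crossings counted for 30 min.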

[2] = system: Staphylococcus epidermidis; assay: Antibacterial activity against methicillin-resistant Staphylococcus epidermidis clinical isolate 316/08 after 18 hrs by twofold serial agar dilution technique; assay type: functional; settings: clinical isolate 316/08, 18 h
How it was run: (§2)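 Clinical isolates came from patients in Warsaw Medical University Hospitals and were classed as methicillin-susceptible or -resistant. MIC was determined by twofold serial agar dilution on Mueller–Hinton II agar (CLSI), 3.125–400 µg/mL in agar, with compounds in methanol or DMSO. Inoculum was 10^4 CFU/mL and plates were read after 18 h at 35 °C.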

[3] = system: Staphylococcus epidermidis; assay: Antibacterial activity against methicillin-resistant Staphylococcus epidermidis clinical isolate 311/08 after 18 hrs by twofold serial agar dilution technique; assay type: functional; settings: clinical isolate 311/08, 18 h; how it was run: as §2
CCRF-CEM = assay: Cytotoxicity against human CCRF-CEM cells after 96 hrs by MTT assay; assay type: functional
How it was run: (§3)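 Haematological tumour lines were seeded at 1 × 10^5 cells/ml in RPMI-1640 with 10% FCS plus penicillin/streptomycin. Serial dilutions from a 100 mM DMSO stock were added. After 96 h at 37 °C in 5% CO2, viability was read by MTT. The 50% proliferation-inhibiting concentration (µM) was obtained by linear regression against untreated controls, which completed at least three rounds of multiplication. Values are means of three determinations.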

SK-MEL-28 = assay: Cytotoxicity against human SK-MEL-28 cells after 96 hrs by MTT assay; assay type: functional; settings: SK-MEL-28, 96 h; how it was run: as §1
[4] = Cytotoxicity against human CRL7065 cells after 96 hrs by MTT assay; assay type: cell-based, CRL-7065
How it was run: (§4)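 Normal fibroblasts seeded at 1 × 10^5 cells/ml in specific media with 10% FCS and antibiotics; serial compound dilutions (100 mM DMSO stock); 96 h at 37 °C, 5% CO2; MTT read-out; 50% proliferation-reduction concentration by linear regression vs untreated controls; mean of three determinations.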

Mus musculus [5] = assay: Toxicity in Albino Swiss mouse assessed as locomotor activity administered at doses equivalent to 0.1 ED50, ip measured after 1 hr for 30 mins; assay type: organism-based; settings: in vivo
How it was run: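 Spontaneous locomotor activity of single male Albino Swiss mice in photoresistor actometers (two light beams), beam crossings recorded for 30 min, starting 60 min after i.p. compound in 0.5% methylcellulose.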

WIL2-NS = assay: Cytotoxicity against human WIL2-NS cells after 96 hrs by MTT assay; assay type: functional; how it was run: as §3
DU-145 = assay: Cytotoxicity against human DU145 cells after 96 hrs by MTT assay; assay type: functional; settings: DU-145, 96 h; how it was run: as §1
Mus musculus [6] = assay: Toxicity in Albino Swiss mouse assessed as motor coordination administered at doses equivalent to 0.1 ED50, ip by rota rod test; assay type: organism-based; settings: in vivo
[7] = system: Staphylococcus epidermidis; assay: Antibacterial activity against methicillin-resistant Staphylococcus epidermidis clinical isolate 315/08 after 18 hrs by twofold serial agar dilution technique; assay type: functional; settings: clinical isolate 315/08, 18 h; how it was run: as §2
[8] = system: Staphylococcus epidermidis; assay: Antibacterial activity against methicillin-resistant Staphylococcus epidermidis clinical isolate 343/09 after 18 hrs by twofold serial agar dilution technique; assay type: functional; settings: clinical isolate 343/09, 18 h; how it was run: as §2
SK-MES-1 = assay: Cytotoxicity against human SKMES1 cells after 96 hrs by MTT assay; assay type: functional; settings: SK-MES-1, 96 h; how it was run: as §1
Mus musculus [9] = assay: Reduction of body temperature in normothermic Albino Swiss mouse administered at doses equivalent to 0.1 ED50, ip measured in rectum by thermistor thermometer analysis; assay type: ADME, organism-based; settings: in vivo
[10] = system: Staphylococcus epidermidis; assay: Antibacterial activity against methicillin-resistant Staphylococcus epidermidis clinical isolate 342/09 after 18 hrs by twofold serial agar dilution technique; assay type: functional; settings: clinical isolate 342/09, 18 h; how it was run: as §2
CCRF-SB = assay: Cytotoxicity against human CCRF-SB cells after 96 hrs by MTT assay; assay type: functional; how it was run: as §3
[11] = system: Staphylococcus epidermidis; assay: Antibacterial activity against methicillin-resistant Staphylococcus epidermidis clinical isolate 341/09 after 18 hrs by twofold serial agar dilution technique; assay type: functional; settings: clinical isolate 341/09, 18 h; how it was run: as §2
[12] = system: Staphylococcus epidermidis; assay: Antibacterial activity against methicillin-resistant Staphylococcus epidermidis clinical isolate 340/09 after 18 hrs by twofold serial agar dilution technique; assay type: functional; settings: clinical isolate 340/09, 18 h; how it was run: as §2
[13] = Cytotoxicity against human MRC5 cells after 96 hrs by MTT assay; assay type: cell-based; how it was run: as §4
Mus musculus [14] = assay: Antinociceptive activity in Albino Swiss mouse administered at doses equivalent to 0.025 to 0.1 ED50, ip in presence of naloxone; assay type: functional, organism-based
How it was run: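 Acetic acid (0.6%, i.p.) writhing test in male Albino Swiss mice, compound i.p. in 0.5% methylcellulose 60 min prior, with naloxone 5 mg/kg s.c.; writhes counted 10 min from 5 min post-acid; mean ± S.E.M., 8–10 mice per group.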

Mus musculus [15] = assay: Anticonvulsant activity in Albino Swiss mouse assessed as protection against pentylenetetrazole-induced mortality administered at doses equivalent to 0.1 ED50, ip; assay type: functional, organism-based
Mus musculus [16] = assay: Toxicity in Albino Swiss mouse assessed as motor coordination administered at doses equivalent to 0.1 ED50, ip by chimney test; assay type: organism-based; settings: in vivo
[17] = system: Human immunodeficiency virus 1; assay: Antiviral activity against HIV1 infected in human MT4 cells assessed as virus-induced cytopathogenicity after 4 days by MTT assay; assay type: functional, organism-based; settings: Human immunodeficiency virus 1, MT4, 96 h
MCF7 = assay: Cytotoxicity against human MCF7 cells after 96 hrs by MTT assay; assay type: functional; settings: MCF7, 96 h; how it was run: as §1
Mus musculus [18] = assay: Anticonvulsant activity in Albino Swiss mouse assessed as protection against pentylenetetrazole-induced severity of clonic or tonic seizures administered at doses equivalent to 0.1 ED50, ip; assay type: functional, organism-based
[19] = system: Staphylococcus epidermidis; assay: Antibacterial activity against methicillin-resistant Staphylococcus epidermidis clinical isolate 318/08 after 18 hrs by twofold serial agar dilution technique; assay type: functional; settings: clinical isolate 318/08, 18 h; how it was run: as §2
[20] = Cytotoxicity against human MT4 cells after 96 hrs by MTT assay; assay type: cell-based
[21] = system: Staphylococcus epidermidis; assay: Antibacterial activity against methicillin-resistant Staphylococcus epidermidis clinical isolate 317/08 after 18 hrs by twofold serial agar dilution technique; assay type: functional; settings: clinical isolate 317/08, 18 h; how it was run: as §2
Mus musculus [22] = assay: Antinociceptive activity in Albino Swiss mouse administered at doses equivalent to 0.025 to 0.1 ED50, ip; assay type: functional, organism-based
Mus musculus [23] = assay: Reduction of 5-hydroxytryptophan-induced head twitch in Albino Swiss mouse administered at doses equivalent to 0.1 ED50, ip; assay type: functional, organism-based
[24] = system: Staphylococcus epidermidis; assay: Antibacterial activity against methicillin-resistant Staphylococcus epidermidis clinical isolate 377/09 after 18 hrs by twofold serial agar dilution technique; assay type: functional; settings: clinical isolate 377/09, 18 h; how it was run: as §2

Nc1ncnn1/C(S)=N/Cc1ccccc1
CC50 (HepG2): 78 µM
Activity (Mus musculus [1]): Non-toxic
MIC [2]: > 400 µg/mL
MIC [3]: > 400 µg/mL
CC50 (CCRF-CEM): 39 µM
CC50 (SK-MEL-28): 72 µM
CC50 at 96 h [4]: 47 µM
Activity (Mus musculus [5]): Non-toxic
CC50 (WIL2-NS): 52 µM
CC50 (DU-145): 11 µM
Activity (Mus musculus [6]): Non-toxic
MIC [7]: > 400 µg/mL
MIC [8]: > 400 µg/mL
CC50 (SK-MES-1): 85 µM
Activity (Mus musculus [9]): Toxic
MIC [10]: > 400 µg/mL
CC50 (CCRF-SB): 42 µM
MIC [11]: > 400 µg/mL
MIC [12]: > 400 µg/mL
CC50 at 96 h [13]: 43 µM
Activity (Mus musculus [14]): inactive
Activity (Mus musculus [15]): inactive
Activity (Mus musculus [16]): Non-toxic
EC50 [17]: > 7.4 µM
CC50 (MCF7): 49 µM
Activity (Mus musculus [18]): inactive
MIC [19]: > 400 µg/mL
CC50 at 96 h [20]: 7.4 µM
MIC [21]: > 400 µg/mL
Activity (Mus musculus [22]): Active
Activity (Mus musculus [23]): Active
MIC [24]: > 400 µg/mL
